This is an account of results in publication PMC3288198 (ACS Chemical Biology, 2011).

Holding throughout (type): biochemical
The target in one assay is T1, HDAC6 (Homo sapiens, UniProt Q9UBN7).
T1 sequence (Q9UBN7 1-1215): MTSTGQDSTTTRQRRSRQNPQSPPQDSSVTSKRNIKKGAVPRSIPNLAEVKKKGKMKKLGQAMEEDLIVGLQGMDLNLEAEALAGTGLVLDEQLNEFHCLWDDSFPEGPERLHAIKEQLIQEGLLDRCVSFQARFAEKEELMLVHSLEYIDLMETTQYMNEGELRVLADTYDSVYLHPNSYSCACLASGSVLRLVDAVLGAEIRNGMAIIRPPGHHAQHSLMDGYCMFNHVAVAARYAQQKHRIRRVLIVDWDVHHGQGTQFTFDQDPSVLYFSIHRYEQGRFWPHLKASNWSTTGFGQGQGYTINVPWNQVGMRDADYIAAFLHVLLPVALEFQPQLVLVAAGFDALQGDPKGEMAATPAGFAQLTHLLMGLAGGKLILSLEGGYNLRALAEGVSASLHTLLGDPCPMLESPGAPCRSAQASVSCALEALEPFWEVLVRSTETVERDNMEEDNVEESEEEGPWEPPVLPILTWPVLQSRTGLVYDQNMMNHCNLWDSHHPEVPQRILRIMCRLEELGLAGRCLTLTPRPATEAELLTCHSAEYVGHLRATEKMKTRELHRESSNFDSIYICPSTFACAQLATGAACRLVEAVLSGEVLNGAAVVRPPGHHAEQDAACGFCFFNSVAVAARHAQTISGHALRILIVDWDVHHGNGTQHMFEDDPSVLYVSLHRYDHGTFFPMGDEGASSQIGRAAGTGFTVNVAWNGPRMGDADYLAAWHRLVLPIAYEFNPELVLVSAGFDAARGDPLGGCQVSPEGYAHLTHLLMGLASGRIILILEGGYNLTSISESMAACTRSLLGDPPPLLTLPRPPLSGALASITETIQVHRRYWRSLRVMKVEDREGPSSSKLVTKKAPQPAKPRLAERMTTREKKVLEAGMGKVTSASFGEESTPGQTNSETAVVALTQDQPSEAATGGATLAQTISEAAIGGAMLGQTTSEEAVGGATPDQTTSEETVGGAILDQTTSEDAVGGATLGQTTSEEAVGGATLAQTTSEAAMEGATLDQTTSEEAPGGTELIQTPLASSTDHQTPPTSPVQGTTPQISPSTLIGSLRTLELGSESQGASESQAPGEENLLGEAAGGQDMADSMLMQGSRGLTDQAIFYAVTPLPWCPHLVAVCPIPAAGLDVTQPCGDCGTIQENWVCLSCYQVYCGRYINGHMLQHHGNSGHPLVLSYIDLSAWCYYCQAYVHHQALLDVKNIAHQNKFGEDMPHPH
As to the kind of experiment: HDAC deacetylase homogenous fluorescence assay, HDAC6. In a few lines:
(§1)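 Baculovirus-expressed recombinant human enzyme (HDAC3 as HDAC3/N-CoR2 complex) incubated with serially diluted test compound over a 12-point titration. Substrate: acetylated AMC-K(Ac)GL. Deacetylated product cleaved by lysine peptidase to free MCA, read at ex 355/em 460 nm. Data normalised to control plate by plate. IC50 and SD from non-linear regression; Ki via Cheng-Prusoff, Ki = IC50/(1+[S]/Km).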

The next assay deals with HDAC9 (Homo sapiens, UniProt Q9UKV0). As to the kind of experiment: HDAC deacetylase homogenous fluorescence assay, HDAC9. The gist of the method:
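Recombinant human enzyme (HDAC5, 8, 9 baculovirus-expressed) incubated with serially diluted test compound over a 12-point titration. Substrate: trifluoroacetylated AMC-K(TFA)GL. Peptidase development releases MCA, read at ex 355/em 460 nm. Activity normalised to plate controls. IC50 and SD by non-linear regression; Ki by Cheng-Prusoff, Ki = IC50/(1+[S]/Km).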

A further assay has as its target T2, HDAC10 (Homo sapiens, UniProt Q969S8).
T2 sequence (Q969S8 1-669): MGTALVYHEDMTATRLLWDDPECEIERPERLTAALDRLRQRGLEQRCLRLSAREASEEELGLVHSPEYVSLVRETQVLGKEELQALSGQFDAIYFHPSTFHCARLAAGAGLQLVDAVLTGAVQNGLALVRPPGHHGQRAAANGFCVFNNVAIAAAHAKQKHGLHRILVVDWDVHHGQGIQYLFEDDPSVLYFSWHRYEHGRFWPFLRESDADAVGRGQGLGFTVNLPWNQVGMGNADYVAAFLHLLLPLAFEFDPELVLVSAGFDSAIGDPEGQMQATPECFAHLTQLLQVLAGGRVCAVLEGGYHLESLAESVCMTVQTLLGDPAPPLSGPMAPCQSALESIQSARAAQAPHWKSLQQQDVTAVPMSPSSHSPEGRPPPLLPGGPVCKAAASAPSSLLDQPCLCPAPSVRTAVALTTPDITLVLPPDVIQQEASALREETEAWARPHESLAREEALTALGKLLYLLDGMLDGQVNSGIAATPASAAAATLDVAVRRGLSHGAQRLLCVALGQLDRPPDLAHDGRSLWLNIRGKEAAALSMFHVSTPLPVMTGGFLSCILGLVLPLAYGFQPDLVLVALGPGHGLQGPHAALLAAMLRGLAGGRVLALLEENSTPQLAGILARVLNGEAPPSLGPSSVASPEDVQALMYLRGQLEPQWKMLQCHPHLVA
As to the kind of experiment: HDAC deacetylase homogenous fluorescence assay, HDAC10. The gist of the method:
as §1

Setting [1] is: read-out: HDAC6 IC50, 12 point titration, acetylated substrate.
Where [2] appears, read: read-out: HDAC9 IC50, 12 point titration, trifluoroacetylated substrate.
The mark [3] stands for this setting: read-out: HDAC9 Ki, converted from IC50 using Cheng-Prusoff equation.
Setting [4] is: read-out: HDAC10 IC50, 12 point titration, acetylated substrate.
[5] abbreviates: read-out: HDAC6 Ki, converted from IC50 using Cheng-Prusoff equation.

SMILES strings stand for the structures. Like-named read-outs stand apart in the source and are kept apart here.

HDAC9, sequence (Q9UKV0 whole entry): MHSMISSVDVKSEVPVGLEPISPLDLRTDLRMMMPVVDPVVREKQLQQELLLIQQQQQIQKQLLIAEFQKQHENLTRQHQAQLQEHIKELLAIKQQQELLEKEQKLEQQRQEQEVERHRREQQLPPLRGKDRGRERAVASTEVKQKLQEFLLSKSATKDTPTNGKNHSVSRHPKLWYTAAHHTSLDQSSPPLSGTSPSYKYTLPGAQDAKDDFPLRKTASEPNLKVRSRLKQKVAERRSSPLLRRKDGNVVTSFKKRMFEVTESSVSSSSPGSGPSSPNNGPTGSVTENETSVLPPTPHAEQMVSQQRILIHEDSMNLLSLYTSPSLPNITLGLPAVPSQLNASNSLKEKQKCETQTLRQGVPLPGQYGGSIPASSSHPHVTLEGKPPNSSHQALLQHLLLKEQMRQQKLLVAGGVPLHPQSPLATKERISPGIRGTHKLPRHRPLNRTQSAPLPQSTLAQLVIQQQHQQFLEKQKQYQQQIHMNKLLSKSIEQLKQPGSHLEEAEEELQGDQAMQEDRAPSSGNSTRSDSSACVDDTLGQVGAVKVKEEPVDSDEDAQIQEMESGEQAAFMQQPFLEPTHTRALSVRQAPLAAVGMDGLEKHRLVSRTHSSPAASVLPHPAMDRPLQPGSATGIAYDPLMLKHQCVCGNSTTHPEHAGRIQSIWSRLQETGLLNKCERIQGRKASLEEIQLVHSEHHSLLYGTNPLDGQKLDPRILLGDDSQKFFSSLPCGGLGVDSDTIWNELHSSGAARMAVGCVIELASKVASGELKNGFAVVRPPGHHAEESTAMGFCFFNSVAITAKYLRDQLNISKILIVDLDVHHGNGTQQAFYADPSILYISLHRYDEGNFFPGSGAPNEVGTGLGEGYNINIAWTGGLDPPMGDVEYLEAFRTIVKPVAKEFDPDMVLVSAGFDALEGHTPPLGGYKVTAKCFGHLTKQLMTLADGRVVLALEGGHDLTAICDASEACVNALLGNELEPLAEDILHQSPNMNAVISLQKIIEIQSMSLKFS

Consider `O=C1C(SCCO)=C(SCCO)C(=O)c2ccccc21` [NSC-95397, 2,3-bis[(2-Hydroxyethyl)thio]-1,4-naphthoquinone], for which the IC50 against HDAC6 is 12.7 ± 2.5 µM; against HDAC9, 4.8 ± 1.4 µM; on HDAC10, 14.5 ± 1.5 µM. The Ki at HDAC6 amounted to 3.07 µM; at HDAC9, 2.04 µM; on HDAC10, 6400 nM.
With `NC(N)=Nc1ccc2[nH]c3c(c2c1)C[C@@]1(O)[C@H]2Cc4ccc(O)c5c4[C@@]1(CCN2CC1CC1)[C@H]3O5` [GNTI, guanidinyl-naltrindole di-trifluoroacetate], the results for the IC50 on HDAC6 (setting [1]), at HDAC9 (setting [2]) and at HDAC10 (setting [4]) were > 180 µM, 12.3 ± 1.7 µM and > 180 µM, respectively. The Ki at HDAC9 (setting [3]) came out at 5.23 µM.
Take `O=c1c2ccccc2[se]n1-c1ccccc1` [Ebselen, 2-phenyl-1,2-benzisoselenazol-3(2H)-one]: the IC50 on HDAC6 worked out at 12.8 ± 2.6 µM; against HDAC9, 0.97 ± 0.5 µM; at HDAC10 it was 0.95 ± 0.4 µM. The Ki stood at 3.1 µM on HDAC6 and 420 nM at HDAC10.
As to `OC[C@H]1O[C@H]([S-])[C@H](O)[C@@H](O)[C@@H]1O.[Au+]` [Aurothioglucose, 1-thio-D-glucopyronaose gold salt], the IC50 was found to be 14.4 ± 5.8 µM on HDAC6 (setting [1]), 2.8 ± 0.1 µM at HDAC9 (setting [2]) and 4.9 ± 1.5 µM at HDAC10 (setting [4]). Also, the Ki on HDAC6 (setting [5]) turned out to be 3.49 µM; at HDAC9 (setting [3]), 1.19 µM; at HDAC10 (read-out: HDAC10 Ki, converted from IC50 using Cheng-Prusoff equation), 2160 nM.
For the molecule `COc1ccc2c(c1)CC[C@@H]1[C@@H]2CC[C@]2(C)[C@@H](NCCCCCCN3C(=O)C=CC3=O)CC[C@@H]12` [U-73122, 1-[6-[[(17beta)-3-methoxyestra-1,3,5([10])-trien-17-yl]amion]hexyl]-1H-pyrrole-2,5-dione], the IC50 on HDAC6 (setting [1]) is 45.2 ± 12.6 µM; on HDAC9 (setting [2]), 29.8 ± 5.6 µM; at HDAC10 (setting [4]), > 100 µM. Also, the Ki turned out to be 11 µM at HDAC6 (setting [5]) and 12.7 µM on HDAC9 (setting [3]).

What is called IC50 is the midpoint of a concentration-inhibition curve. As usually defined, the Ki is the dissociation constant of the complex between target and ligand, obtained from inhibition or displacement.
